Measurements published in the M2OR odorant receptor database.

The molecules below were run against T1, OR8D1 (Homo sapiens) (UniProt Q8WZ84). Settings: stereoisomer not certain.
T1 sequence (whole entry): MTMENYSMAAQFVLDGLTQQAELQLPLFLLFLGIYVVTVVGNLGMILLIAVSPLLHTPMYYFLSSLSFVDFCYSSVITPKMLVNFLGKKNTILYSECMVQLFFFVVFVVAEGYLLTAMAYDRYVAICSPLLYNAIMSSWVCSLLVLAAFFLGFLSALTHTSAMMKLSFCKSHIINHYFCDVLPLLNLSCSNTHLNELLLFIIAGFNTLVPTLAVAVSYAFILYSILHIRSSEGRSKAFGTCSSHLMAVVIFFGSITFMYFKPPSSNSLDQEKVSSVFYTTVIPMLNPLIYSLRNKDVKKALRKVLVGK
Outline: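 Each entry records the cell line, G-protein, co-transfected protein and tags used. Methods varied with the source, often transient luciferase assays in mammalian cell lines. A receptor–molecule pair is called responsive (active) if the original authors judged its signal statistically different from baseline and non-responsive (inactive) otherwise.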

| Compound | odorant receptor agonist call |
| --- | --- |
| COC1=C(C)OC(C)C1=O (configuration not stated) | inactive |
| Cc1ccc(O)cc1 | inactive |
| Cc1occc(=O)c1O | inactive |
| CCCCCC=O | inactive |
| CCCCCC=CCCC=O | inactive |
| CC(=O)OCCC(C)C | inactive |
| CCC(C)CCC(=O)[O-] (configuration not stated) | inactive |
| CCCCCCC=CC=O | inactive |
| C=CC(=C)CCC=C(C)C | inactive |
| CSCCCO | inactive |
| CCCC(S)CCO (configuration not stated) | inactive |
| CCc1ncc(C)nc1CC | inactive |
| Cc1cccc(O)c1 | inactive |
| CC(=O)c1cnccn1 | inactive |
| C=C(C)c1ccc(C)cc1 | inactive |
| C=Cc1ccc(O)cc1 | inactive |
| O=c1ccc2ccccc2o1 | inactive |
| CSSSC | inactive |
| CCCCC=CC=O | inactive |

| Compound | odorant receptor agonist call |
| --- | --- |
| CC(C)(S)CCOC=O | inactive |
| CCCCCCCC1CCCC(=O)O1 (configuration not stated) | inactive |
| CCCCCC(C)O (configuration not stated) | inactive |
| CCCCCC=CC=CC=O | inactive |
| CCCCC(C)CCC(=O)O (configuration not stated) | inactive |
| C=CC(O)CCCCC (configuration not stated) | inactive |
| OCCc1ccccc1 | inactive |
| O=C(O)CCc1ccccc1 | inactive |
| CCC=O | inactive |
| CCCC=CC=O | inactive |
| CSCSC | inactive |
| C=CC(=O)CC=CCC | inactive |
| COc1ccc(C)cc1O | inactive |
| COc1nccnc1C(C)C | inactive |
| CCC(=O)C(C)=O | inactive |
| CCCCC1OC(=O)CC1C (configuration not stated) | inactive |
| CCCCCCCCCO | inactive |
| CC(=O)C1=NCCS1 | inactive |
